Reference: ChEMBL document CHEMBL2412970, “Synthesis and anticancer activity of 2,4-disubstituted furo[3,2-b]indole derivatives” (Eur J Med Chem, 2013)
The source made the active and inactive calls. The calls are words filed in the database; no cut-off is given here.

Legend:
A498 [1] = experiment: Induction of apoptosis in human A498 cells assessed as early apoptotic cells at 0.5 uM after 48 hrs by AnnexinV/FITC-propidium iodide staining-based flow cytometry (reference value: 3.9%); type: functional
A498 [2] = experiment: Cell cycle arrest in human A498 cells assessed as accumulation at G2/M phase at 0.5 uM after 36 hrs by propidium iodide staining-based flow cytometry (reference value: 5.39 +/- 0.01%); type: functional
DU-145 = experiment: Cytotoxicity against human DU145 cells after 48 hrs by sulforhodamine B assay; type: functional; conditions: DU-145, 48 h
SK-MEL-2 = experiment: Cytotoxicity against human SK-MEL-2 cells after 48 hrs by sulforhodamine B assay; type: functional; conditions: SK-MEL-2, 48 h
A498 [3] = experiment: Induction of apoptosis in human A498 cells assessed as caspase-9 activation at 0.5 uM after 24 hrs by Western blotting analysis; type: functional, cell-based
How it was run: (§1)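 A498 cells exposed for 6, 12, 24, 36 or 48 h, then washed in PBS and lysed. Lysates were held on ice for 30 min and spun at 12 000g for 20 min. Supernatant protein was measured by Bradford assay, run on 10% SDS-PAGE and transferred to nitrocellulose. Blots were probed for AIF, Endo G, Apaf-1, cytochrome c, caspase 9 and caspase 3, with β-actin as loading control; n = 3 independent experiments.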

A498 [4] = experiment: Induction of cell cycle arrest at G2/M phase in human A498 cells assessed as increase in CDK1 expression at 0.5 uM after 6 hrs by Western blotting analysis; type: functional, cell-based
How it was run: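 A498 cells exposed to 0.5 µM for 6, 12, 24, 36 or 48 h, then lysed on ice 30 min and spun 12 000g 20 min. Protein measured by Bradford; 20 µg per lane run on 10% SDS-PAGE, transferred to nitrocellulose, probed for cyclin B1 and CDK1, β-actin as loading control; n = 3 independent experiments.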

A498 [5] = experiment: Induction of apoptosis in human A498 cells assessed as caspase-3 activation at 0.5 uM after 24 hrs by Western blotting analysis; type: functional, cell-based; how it was run: as §1
SF-268 = experiment: Cytotoxicity against human SF268 cells after 48 hrs by sulforhodamine B assay; type: functional; conditions: SF-268, 48 h
A498 [6] = experiment: Induction of apoptosis in human A498 cells assessed as increase in Endo G level at 0.5 uM after 6 to 48 hrs by Western blotting analysis; type: functional, cell-based; how it was run: as §1
A498 [7] = experiment: Ratio of YC-1 IC50 to compound IC50 for human A498 cells after 48 hrs by MTT assay; type: functional
A498 [8] = experiment: Antitumor activity against human A498 cells xenografted in BALB/cAnN.Cg-Foxn1nu/CrlNarl nude mouse assessed as suppression of tumor growth at 30 to 60 mg/kg/day, ip qd; type: functional, organism-based; conditions: TDE = time-dependent effect
How it was run: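 Male nude mice (18–20 g, 4–6 weeks) were inoculated subcutaneously with A498 cells, 2 × 10⁶ per mouse in 0.1 mL PBS. Once tumors reached 100 mm³, mice were randomized and given ip doses of 30 or 60 mg/kg, 5 times per week for 4 weeks. Body weight and tumor size were recorded every 7 days over 28 days. Volume = 1/2 ([…]).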

NCI-H322M = experiment: Cytotoxicity against human NCI-H322M cells after 48 hrs by sulforhodamine B assay; type: functional
SR = experiment: Cytotoxicity against human SR cells after 48 hrs by sulforhodamine B assay; type: functional
SK-MEL-28 = experiment: Cytotoxicity against human SK-MEL-28 cells after 48 hrs by sulforhodamine B assay; type: functional; conditions: SK-MEL-28, 48 h
HCC 2998 = experiment: Cytotoxicity against human HCC2998 cells after 48 hrs by sulforhodamine B assay; type: functional; conditions: HCC 2998, 48 h
786-0 = experiment: Cytotoxicity against human 786-0 cells after 48 hrs by sulforhodamine B assay; type: functional; conditions: 786-0, 48 h
A498 [9] = experiment: Induction of apoptosis in human A498 cells assessed as late apoptotic cells at 0.5 uM after 12 hrs by AnnexinV/FITC-propidium iodide staining-based flow cytometry (reference value: 9.6%); type: functional
How it was run: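 Flow cytometry with annexin V-FITC/PI double labeling of A498 cells treated for 12, 24, 36 or 48 h; untreated cells served as the 0 h control. Stained in binding buffer for 15 min at room temperature in the dark, with more binding buffer added just before analysis. Annexin V+/PI− (Q4) counted as early apoptotic and annexin V+/PI+ (Q2) as late apoptotic.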

A498 [10] = experiment: Cytotoxicity against human A498 cells assessed as reduction in cell viability at 0.1 uM after 48 hrs by MTT assay relative to control; type: functional
[11] = read-out: pLC50 (the source's name) (converted)

SMILES: OCc1ccc(Cn2c3ccccc3c3oc(CO)cc32)o1
- Activity (A498 [1]): 41%
- Activity (A498 [2]): 15.98%
- GI50 (DU-145): > 100 µM
- CC50 (DU-145; [11]): > 100 µM
- TGI (DU-145; read-out: pTGI): > 100 µM
- GI50 (SK-MEL-2): > 100 µM
- CC50 (SK-MEL-2; [11]): > 100 µM
- TGI (SK-MEL-2; read-out: pTGI): > 100 µM
- Activity (A498 [3]): Active
- Activity (A498 [4]): Active
- Activity (A498 [5]): Active
- GI50 (SF-268): 97.7 µM
- CC50 (SF-268; [11]): > 100 µM
- TGI (SF-268; read-out: pTGI): > 100 µM
- Activity (A498 [6]): Active
- Ratio IC50 (A498 [7]): 1.5
- Activity (A498 [8]): tde
- GI50 (NCI-H322M): > 100 µM
- CC50 (NCI-H322M; [11]): > 100 µM
- TGI (NCI-H322M; read-out: pTGI): > 100 µM
- GI50 (SR): 89.1 µM
- CC50 (SR; [11]): > 100 µM
- TGI (SR; read-out: pTGI): > 100 µM
- GI50 (SK-MEL-28): > 100 µM
- CC50 (SK-MEL-28; [11]): > 100 µM
- TGI (SK-MEL-28; read-out: pTGI): > 100 µM
- GI50 (HCC 2998): > 100 µM
- CC50 (HCC 2998; [11]): > 100 µM
- TGI (HCC 2998; read-out: pTGI): > 100 µM
- GI50 (786-0): 50.1 µM
- CC50 (786-0; [11]): > 100 µM
- TGI (786-0; read-out: pTGI): > 100 µM
- Activity (A498 [9]): 10%
- Activity (A498 [10]): 82.8%
